Source: PubChem BioAssay (several laboratories)
RGS4 act: RGS4 potentiators or activators, primary screen, cell-based, HEK293 M3R inducible RGS4, calcium flux | carbachol calcium flux Fluo4; hits give low values | hit rate 0.92% among 310,000 | AID 463111, 2010 | B-score at 10 µM;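 active means B-score of the integrated calcium signal more than 4 SD below the library mean, with starting fluorescence not abnormally high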;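 further: negative B-score means reduced calcium response which marks RGS4 activation or potentiation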
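Reagent: ECmax carbachol challenge; Test system: M3R-expressing HEK293 line, RGS4 induced by doxycycline; Schedule: overnight RGS4 induction, 30 min dye load 37 °C, 20 min compound RT; Detection: calcium dye Fluo4 fluorescence; Read-out: Agonist-evoked peak-minus-minimum fluorescence over baseline, integrated ratio, B score.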
MrgX1 allo act: positive allosteric modulators of MrgX1, primary screen, HEK293 cells, Fluo-4 calcium flux | Mas-related G-protein coupled receptor member X1 (Homo sapiens), Q96LB2 | FDSS; hits give high values | B-score at 10 µM | hit rate 0.63% among 310,000 | AID 588675, 2011;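 active means plate-corrected calcium response at least 3 library SD above typical, normal starting fluorescence, not activating the receptor alone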;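 further: compound read alongside a low EC10 to EC30 dose of BAM8-22 agonist; peak minus trough fluorescence over baseline measured at the second addition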
Target sequence (Q96LB2 whole entry, looked up): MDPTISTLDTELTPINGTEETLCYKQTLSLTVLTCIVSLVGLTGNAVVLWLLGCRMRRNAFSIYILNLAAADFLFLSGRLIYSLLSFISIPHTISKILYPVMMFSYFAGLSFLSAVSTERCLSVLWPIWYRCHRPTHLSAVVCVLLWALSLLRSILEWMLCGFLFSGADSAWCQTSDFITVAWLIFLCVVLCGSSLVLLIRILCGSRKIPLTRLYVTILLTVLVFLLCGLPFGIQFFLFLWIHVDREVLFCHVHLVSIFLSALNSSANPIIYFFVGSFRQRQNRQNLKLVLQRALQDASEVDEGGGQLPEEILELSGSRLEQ
PHOSPHO1 inh: PubChem AID 1565. Phosphoethanolamine/phosphocholine phosphatase (Homo sapiens), Q8TCT1. inhibition, % at 13.3 µM. hit rate 1.1% among 290,000. recombinant PHOSPHO1, absorbance phosphatase assay; in the data active means inhibition above about 60%
MrgX1 antag: antagonists of human MrgX1 receptor, primary screen, HEK293 cells, Fluo-4 calcium flux | Mas-related G-protein coupled receptor member X1 (Homo sapiens), Q96LB2 | BAM8-22 antagonism; hits give low values | B-score at 10 µM | hit rate 1.3% among 310,000 | AID 588676, 2011;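 active means calcium-response B-score plate-corrected more than 3 library SD below zero, starting fluorescence within 5 deviations, no agonist response on first addition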;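 further: peak minus trough fluorescence over baseline after final BAM8-22 challenge near maximal dose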
MrgX1 agonist: agonists of human MrgX1 receptor, primary screen, HEK293 cells, Fluo-4 calcium flux. Mas-related G-protein coupled receptor member X1 (Homo sapiens), Q96LB2. Fluo-4 calcium fluorescence, agonist mode; hits give high values. B-score at 10 µM. hit rate 0.44% among 310,000. AID 588627, 2011;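 active means calcium response B-score plate-corrected fluorescence ratio at least 3 library SD, with starting fluorescence B-score inside 5 SD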
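Assay system: stable human MrgX1 HEK293 cell line. Quantity: 15,000 cells per well. Schedule: cells plated overnight, dye loaded 0.5 h 37 °C, 0.5 h room temperature. Detection: Fluo-4 NW calcium-flux fluorescence, kinetic read. Read-out basis: peak-minus-minimum fluorescence over baseline, converted to B scores. Control set: positive and negative control wells on each plate.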
RGS4 inh: RGS4 inhibitors, primary screen, cell-based, HEK293 M3R inducible RGS4, calcium flux | Regulator of G-protein signaling 4 (Homo sapiens), P49798 | Fluo-4 calcium flux; hits give high values; triggered by carbachol at its EC20 | B-score at 10 µM | hit rate 0.45% among 310,000;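 active means B-score, a plate-corrected calcium signal, over three deviations above library mean, with baseline fluorescence within five deviations of library mean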;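 further: RGS4 expression induced by doxycycline in cells with stable M3 receptor; B-score is computed from the integrated fluorescence ratio over baseline after carbachol; higher B-score means a larger calcium signal and so more RGS4 inhibition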
Target sequence (P49798 whole entry, looked up): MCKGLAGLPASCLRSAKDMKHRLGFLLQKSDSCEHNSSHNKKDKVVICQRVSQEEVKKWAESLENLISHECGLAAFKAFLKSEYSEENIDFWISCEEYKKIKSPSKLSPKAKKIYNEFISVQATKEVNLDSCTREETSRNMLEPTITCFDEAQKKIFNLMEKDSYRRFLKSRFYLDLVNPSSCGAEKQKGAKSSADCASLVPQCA
Large screens that a line does not name were inactive. The list is not random: actives were taken first. Their share in the collection is about 4.5%.

Cc1ccc(C(CC(=O)c2ccc(Cl)cc2)C(=O)O)cc1 (stereo not drawn)	none
O=C(O)COC(=O)Cc1ccccc1Nc1c(Cl)cccc1Cl	none
Fc1ccccc1N1CCN(c2cnc3ccccc3n2)CC1	none
COc1cc(CN2CCNC(=O)C2CC(=O)N2CCc3ccccc3C2)cc(OC)c1 (stereo not drawn)	none
COc1ccccc1-c1nnc(Sc2nc([N+](=O)[O-])nn2C)o1	none
Cc1nn(Cc2ccccc2Cl)c2sc(C(=O)Nc3nccs3)cc12	none
Cc1oc(-c2ccccc2Cl)cc1-c1nn2c(-c3ccco3)nnc2s1	PHOSPHO1 inh 72 (no result: RGS4 act, MrgX1 allo act, MrgX1 antag, MrgX1 agonist, RGS4 inh)
Cc1ccc2c(c1)C(O)(CC(=O)/C=C/C=C/c1ccccc1)C(=O)N2 (stereo not drawn)	none
COc1cc(C(=S)N(C)C)ccc1O	PHOSPHO1 inh 69
CC1CCCN(c2ccc(C(=O)NCc3ccco3)cc2[N+](=O)[O-])C1 (stereo not drawn)	MrgX1 antag -6.35
Cc1ccc(C(=O)OCC(=O)Nc2sc3c(c2C#N)CCCC3)cc1NC(=O)c1ccco1	RGS4 act -7.5, PHOSPHO1 inh 64
Cc1ccc(-n2c(N)c(C(=O)N3CCCCC3)sc2=S)cc1	PHOSPHO1 inh 75.8
Cc1cc2sc3nc(=O)n(-c4ccccc4)c(=O)n3c2cc1C	none
CCc1ccc(OCC(=O)NNC(=O)Cc2ccc(S(=O)(=O)N3CCOCC3)s2)cc1	MrgX1 antag -6.9 (no result: PHOSPHO1 inh)
O=C(Nc1ccc(Cl)cc1)NN1CC(=O)N(c2cccc(C(F)(F)F)c2)CC1=O	none
O=C1NCCCc2c1oc1ccc(O)cc21	none
COc1cccc(/C=N/Nc2ncnc3scc(-c4ccccc4)c23)c1O	RGS4 act -10
NC(=O)CC(NC(=O)c1ccccc1)c1ccc(NCCc2ccc(Cl)cc2)c([N+](=O)[O-])c1 (stereo not drawn)	none
Cc1ccc(NC(=O)CSc2ccc(-c3cccnc3)nn2)c(C)c1	PHOSPHO1 inh 72.8
C=CCN1C(c2cccc(C(F)(F)F)c2)=CS/C1=C(/C#N)c1nnc(N2CCOCC2)n1-c1ccccc1	MrgX1 agonist 45
Cc1cccc(NS(=O)(=O)c2cn(C)c(=O)n(C)c2=O)c1C	none
COc1cc(OC)c(C2CC(=O)N3CN(c4ccccc4C)CSC3=C2C#N)cc1OC (stereo not drawn)	none
CCC1(C)Cc2c(sc3c2c2ncnn2c2nnc(SCC(=O)NCc4ccco4)n32)CO1 (stereo not drawn)	PHOSPHO1 inh 65
COc1cc(N=c2ssnc2Cl)cc(OC)c1OC	MrgX1 agonist 32.5
Cc1cc(C)c2c(N)c(S(=O)c3ccc(C(C)(C)C)cc3)sc2n1 (stereo not drawn)	PHOSPHO1 inh 106.0
Cc1cccc(CN2C(=O)/C(=C\c3ccc(C(=O)NCCN4CCOCC4)cc3)Sc3ccccc32)c1	RGS4 act -7.32
Cc1ccc(NC(=O)CSc2nnc(-c3cccs3)n2Cc2ccco2)cc1	none
O=C(C[n+]1cccc(CNC(=O)c2ccc(OC(F)F)cc2)c1)c1ccccc1	PHOSPHO1 inh 61
COc1ccc(NS(=O)(=O)c2cccs2)cc1S(=O)(=O)N1CCOCC1	none
CCN(CC(=O)Nc1cccc(OC)c1)C(=O)c1ccc(C)s1	none
O=S(=O)(Nc1ncccn1)c1ccc(F)cc1	none
NC(=O)c1ccc(NC(=O)CCc2nc3sc4c(c3c(=O)[nH]2)CCCC4)cc1	none (no result: PHOSPHO1 inh)
Oc1ccc(-c2nc(=S)[nH][nH]2)cc1	none
COC(OC)c1ccnc(-c2ccc(OC(C)=O)cc2)n1	none
COc1ccc(-c2nc(=S)[nH][nH]2)cc1	PHOSPHO1 inh 96
CN1Cc2c(N3CCOCC3)nc(SCc3ccccc3)c(C#N)c2CC1(C)C	PHOSPHO1 inh 80.4
c1coc(-c2nnc3sc(C4CCCCC4)nn23)c1	PHOSPHO1 inh 72
COC(=O)/C=C/c1ccc(OC(=O)OC)c(OC(=O)OC)c1	none
COCCNC(=O)CS(=O)Cc1nc(-c2ccccc2C)oc1C (stereo not drawn)	MrgX1 antag -5.27
COc1cccc(Nc2nc(NCCO)nc(N3CCCC3)n2)c1	none (no result: PHOSPHO1 inh)
COc1cccc(NC(=O)CSc2nn3c(=O)c(C)nnc3s2)c1	none
CN(C)c1ccc(NC(=O)c2ccc(COc3cccc(Cl)c3)o2)cc1	PHOSPHO1 inh 92
O=C(O)/C=C/c1ccc([N+](=O)[O-])o1	MrgX1 antag -5.2
S=C(Nc1ccc2nc(-c3ccccn3)c(-c3ccccn3)nc2c1)N1CCCCC1	PHOSPHO1 inh 87 (no result: RGS4 act, MrgX1 allo act, MrgX1 antag, MrgX1 agonist, RGS4 inh)
COc1ccc(/C=C2\Oc3cc(OCC(N)=O)ccc3C2=O)cc1OC	RGS4 act -8.2, MrgX1 antag -5.4
O=C(c1ccc(CS(=O)c2ccccc2Cl)o1)N1CCN(c2ccccn2)CC1 (stereo not drawn)	none
Cc1c(C(=O)Nc2ccc(Cl)cc2)c2ccccn2c1C(=O)c1ccc([N+](=O)[O-])cc1	RGS4 act -8.2
Cc1ccc2nc3sc(C(=O)NCc4ccco4)c(N)c3cc2c1	none
COc1ccc(-n2c(N)c(C(=O)NCC3CCCO3)sc2=S)cc1 (stereo not drawn)	none
CN(C)S(=O)(=O)c1ccc(C(=O)NCc2ccccn2)cc1	PHOSPHO1 inh 61.5
O=C(COC(=O)CCc1nc2ccccc2c(=O)[nH]1)Nc1ccc(Cl)cn1	PHOSPHO1 inh 74
Cc1ccccc1N/C(=C(/C(Cl)=C(Cl)Cl)[N+](=O)[O-])n1nnc2ccccc21	MrgX1 antag -5
COc1ccccc1/C=C(\C#N)C(=O)c1cccn1C	MrgX1 agonist 32
O=c1[nH][nH]c(=S)n1-c1ccccc1C(F)(F)F	PHOSPHO1 inh 90 (no result: RGS4 act, MrgX1 allo act, MrgX1 antag, MrgX1 agonist, RGS4 inh)
COCCCC1CCN(Cc2cn[nH]c2-c2cc(OC)c(OC)c(OC)c2)CC1	none
